Source: PubChem BioAssay
A selection: hits, their analogues and other compounds. The true share with any hit is near 2.3%.
TRPC4 block: TRPC4 (mouse) channel inhibition; actives 0.39% (n = 300,000); HEK293 TRPC4beta/mu-opioid, DAMGO-evoked Fluo4 calcium flux; active compounds read low; Q9QUQ5; AID 2247; B-score at 10 µM;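 active = B-score over 3 SD under the library average, no early fluorescence shift, positive overall ratio signal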
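Assay system: Stable TRPC4beta/mu-opioid receptor HEK293 cells | Reagent: DAMGO in two steps, submaximal then maximal | Compound dosing: Single concentration per test compound | Signal: Fluo4 Ca2+ flux fluorescence | Evaluation: Per-well B score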
TRPC6 inhibitor: blocks the mouse TRPC6 cation channel. HEK293-TRPC6, membrane potential dye, ACh-evoked depolarization; active compounds read low. B-score at 10 µM. actives 1.1% (n = 310,000);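 active = B-score under library mean minus 3 SD, initial fluorescence not abnormally high, positive integrated signal ratio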;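 also: B-score derived from integrated fluorescence ratio over the kinetic read; more negative B-score means stronger inhibition of depolarization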
TRPC4 PAM: allosterically enhances the mouse TRPC4 cation channel; AID 2227; B-score at 10 µM; HEK293 TRPC4beta/mu-opioid, DAMGO EC20, Fluo-4 Ca2+ flux; active compounds read high; actives 0.42% (n = 310,000);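 active = B-score of calcium response area above 5 SD of library B-scores, with initial fluorescence ratio within 5 SD of library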;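 also: B-score of integrated fluorescence ratio over time as area under calcium response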
TRPC6 activator: activates the mouse TRPC6 cation channel; Q61143; HEK293-TRPC6 membrane potential dye fluorescence; active compounds read high; B-score at 10 µM; actives 0.13% (n = 310,000); AID 2550;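 active = B-score of the integrated fluorescence ratio above library mean plus 3 SD, and starting fluorescence ratio within library mean plus 5 SD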;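 also: higher score means more depolarization so channel activation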
TRPC4 act: opens the mouse TRPC4 cation channel; B-score at 10 µM; AID 2237; HEK293 TRPC4beta/mu-opioid, Fluo4 calcium fluorescence; active compounds read high; Q9QUQ5; actives 0.49% (n = 310,000);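 active = B-score above 5 SD of library B-scores, and initial fluorescence ratio not above library mean plus 5 SD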;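 also: positive B-score marks a calcium rise read as TRPC4 activation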
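Material: TRPC4beta and mu-opioid receptor HEK293 stable cells | Incubation: 45 min room-temperature Fluo4 loading, 110 s read | Detection: Kinetic Fluo4 calcium fluorescence | Measure: Integrated baseline-normalised fluorescence ratio, converted to per-well B score | Benchmarks: Low control buffer alone, high control maximal DAMGO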
Numbers without * were called inactive; i = inactive.

SMILES	TRPC4 block	TRPC6 inhibitor	TRPC4 PAM	TRPC6 activator	TRPC4 act
CN1C2CCC1CC(OC(=O)c1c[nH]c3ccccc13)C2 (stereo not drawn)	i	i	i	i	i
COCCNC(=S)N(CCc1c(C)[nH]c2ccc(F)cc12)Cc1cccnc1	i	i	i	i	i
COc1ccccc1N1CCN(C2CCN(C(=O)c3cccc(F)c3)CC2)CC1	i	i	i	i	i
O=C(N/N=C/c1cn(-c2cccs2)nc1-c1ccccc1)c1ccccc1O	i	i	i	i	i
COc1ccccc1CCc1nnc(CCC(=O)NCCCOc2cccnc2)o1	-6*	i	i	i	i
CC(C)(c1ccccc1)c1ccc(OCCCNCCO)cc1	-6*	i	i	i	i
CC1CCc2sc(C(=O)NNC(=S)NC3CC3)cc2C1 (stereo not drawn)	i	i	i	i	i
O=C(O)c1ccc(N/N=C/c2c[nH]c3ccccc23)cc1	i	-5.19*	i	i	i
COC(=O)c1c(NC(=O)CSc2ncn[nH]2)sc(C)c1C	-7*	i	i	i	i
Cc1ccc(S(=O)(=O)Nc2cccc(NC(=O)CN3CCCCC3)c2)cc1	i	i	i	i	i
O=C(Nc1ccc(Cl)c(C(F)(F)F)c1)[C@@H]1CC=C[C@@H]2CCN(C3CC3)C(=O)[C@@H]21	i	i	i	i	i
NS(=O)(=O)c1ccc2nc(-c3ccccc3)c(-c3ccccc3)nc2c1	i	i	i	i	i
CSC1=NC2(CCCCC2)C2=C(CCCC2)N1	-6*	i	i	i	i
CC(C)(CNC(=O)c1ccc(NS(=O)(=O)c2ccc(Br)cc2)cc1)N1CCOCC1	i	i	i	i	i
O=C(NNC(=S)NC(=O)c1ccccc1)c1ccc([N+](=O)[O-])cc1	i	i	i	i	56*
CSc1c(C#N)sc(=S)n1-c1ccc(C)cc1	-7*	i	i	i	i
Cc1cc(=O)oc2cc(OCC(=O)N3CC[C@@]4(O)CCCC[C@H]4C3)ccc12	i	i	i	i	i
CCOc1ccc(S(=O)(=O)NC(C)(C)C)cc1-c1nc2c(C(C)(C)C)nn(C)c2c(=O)[nH]1	i	i	11*	i	i
Fc1ccc(Nc2nnc(C(F)(F)F)s2)cc1	i	i	i	i	i
COc1ccc(NC(=S)N(CCCN2CCN(C)CC2)Cc2cccs2)cc1	i	i	i	i	i
O=c1oc(Nc2cccc(F)c2)nc2ccccc12	i	i	i	i	i
N#C/C(=C\c1cccs1)C(=O)Nc1nccs1	i	i	i	i	i
S=C(NC1CCCC1)N1CCN(c2ncccn2)CC1	i	i	i	i	i
O=C(NNC(=S)NC(=O)c1ccccc1[N+](=O)[O-])c1ccccc1[N+](=O)[O-]	i	i	i	i	i
Cc1ccccc1/C=N/Nc1nc2ccccc2[nH]1	i	i	i	i	i
SMILES	TRPC4 block	TRPC6 inhibitor	TRPC4 PAM	TRPC6 activator	TRPC4 act
Cc1ccc(C(=O)NNC(=S)NC(=O)c2ccccc2)cc1	i	i	i	i	218*
COC(=O)Nc1cc(C)nc2ccccc12	i	i	i	i	i
Cc1ccc(C)c(Nc2ncnc(N)c2[N+](=O)[O-])c1	i	i	i	i	i
CCOC(=O)c1oc2ccc(OC)cc2c1NC(=O)CN1CCN(C)CC1	i	i	i	i	88*
CCc1cc(C(=O)N2CCCC(C(=O)c3ccc(C(F)(F)F)cc3)C2)n(C)n1 (stereo not drawn)	i	i	i	i	i
O=C1COc2ccc(N3C(=O)C=CC3=O)cc2N1	-7*	i	i	i	i
CCN(CC)CC#CCC(O)(c1ccccc1)C1CCCCC1 (stereo not drawn)	i	i	i	i	i
COc1ccc(C(=O)NC(=S)NNC(=O)c2cccc(C)c2)cc1	i	i	i	i	214*
CCOc1ccc(C(=O)NCC(=O)NNC(=O)CN(C)S(=O)(=O)c2ccc(Cl)cc2)cc1	i	i	i	i	i
COc1ccc(CCC(=O)Nc2cc(Cl)ccc2N2CCN(C)CC2)cc1	i	i	12*	i	i
CCCCC(=O)NNC(=S)NC(=O)c1ccc(C)cc1	i	i	i	i	240*
CCOc1ccc(NC(=O)C2CCCN(c3nc(C)cc(C)n3)C2)cc1 (stereo not drawn)	i	i	i	i	i
COc1ccc(C)cc1N(C(=O)c1ccccc1F)c1nc2ccccc2s1	-6*	i	i	i	i
O=[N+]([O-])c1cc(Br)c(Nc2ccccc2)c([N+](=O)[O-])c1	i	i	i	i	i
Nc1nonc1OCCN1CCN(c2ccc([N+](=O)[O-])c3cccnc23)CC1	i	i	23*	i	93*
Cc1nc2ccccc2n1CCOc1ccc(F)cc1	-6*	i	i	i	i
O=C(c1ccc(F)cc1)N1CCN(c2ccc([N+](=O)[O-])cc2-n2cccc2)CC1	i	i	24*	i	i
Cc1occc1C(=O)NNC(=S)NC(=O)COc1ccc(Cl)cc1Cl	i	i	i	i	87*
CN(Cc1nc(-c2ccc3c(c2)OCO3)no1)CC1(N2CCOCC2)CCCCC1	i	i	35*	i	i
Cc1ccc(NC(=O)COC(=O)C2CC(=O)N(Cc3ccccc3)C2)cc1F (stereo not drawn)	i	i	i	i	i
CCNC(=O)OCC(CC)NC(=O)OCC(C)C (stereo not drawn)	i	i	i	i	i
CC(C)c1ccc(NC(=O)C2C3C=CC4(O3)C2C(=O)N(CCCN2CCCCC2)C4C(=O)NC2CCCCC2)cc1 (stereo not drawn)	-6*	i	i	i	66*
COc1ccccc1CCc1nnc(CCC(=O)NC(C)Cc2cccnc2)o1 (stereo not drawn)	i	i	i	i	i
Cc1nnc(NC(=O)CCn2cnc3ccccc3c2=O)s1	i	i	i	i	i
CC(c1ccccc1C(O)(c1ccccc1)c1ccccc1)N(C)C (stereo not drawn)	i	i	i	i	103*
CCN(C(=O)C1CC1)C1CCS(=O)(=O)C1 (stereo not drawn)	i	i	i	i	i
CCCSc1nc(N)nc(-c2cccs2)c1C#N	-6*	i	i	i	i
